In brackets after ≈: the same amount, converted by molar mass. Activity calls are given as the source filed them. The rule behind the calls is not given here.
Assays:
[1] = biological target: Protein cereblon/DNA damage-binding protein 1 (Homo sapiens, UniProt Q96SW2); experiment: Displacement of Cy5-conjugated CELMoD from N-terminal 6-His tagged CRBN (1 to 442 residues) (unknown origin)/DDB1 (1 to 1140 residues) (unknown origin) incubated for 10 mins by FRET assay; assay type: protein assay
[2] = biological target: T1, D(2) dopamine receptor (Homo sapiens, UniProt P14416); experiment: Inhibition of D2S (unknown origin) at 10 uM relative to control
[3] = biological target: T1, D(2) dopamine receptor; experiment: Agonist activity at D2S (unknown origin)
[4] = biological target: Adrenergic receptor alpha-1 (Homo sapiens) (UniProt P35348+P25100+P35368); experiment: Inhibition of adrenergic receptor alpha1 (unknown origin) at 10 uM relative to control; assay type: protein assay
[5] = biological target: Protein cereblon/Eukaryotic peptide chain release factor GTP-binding subunit ERF3A (Homo sapiens, UniProt P15170+Q96SW2); experiment: Induction of CRBN-mediated pLOC-ePL-tagged GSPT1 (unknown origin) degradation in human DF15 cells assessed as minimum protein remaining incubated for 4 hrs by luminescence based beta-galactosidase enzyme fragmentation complementation assay; assay type: cell-based
[6] = biological target: Protein cereblon/Zinc finger protein Aiolos (Homo sapiens, UniProt Q96SW2+Q9UKT9); experiment: Induction of CRBN-mediated pLOC-ePL-tagged aiolos (unknown origin) degradation in human DF15 cells assessed as minimum protein remaining incubated for 4 hrs by luminescence based beta-galactosidase enzyme fragmentation complementation assay; assay type: cell-based
[7] = tested on: PBMC; experiment: Cytotoxicity against PBMC (unknown origin); assay type: cell-based
[8] = biological target: D(2) dopamine receptor (Rattus norvegicus) (UniProt P61169); experiment: In vivo agonist activity at D2S in rat assessed as suppression of gut motility administered daily for 7 days; assay type: functional, organism-based
[9] = (§1) Antiproliferative activity against lenalidomide-resistant human H929-R10-1 cells incubated for 5 days by CellTiter-Glo assay; assay type: functional; details: 120 h
How it was run: (§2)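 H929 R10-1 cells kept in log phase at 37°C, 5% CO₂, and plated at 5000 cells/well. Compounds were added as 10-point duplicate curves starting at 10µM with 1:3 dilutions, in 0.1% DMSO, final volume 40µl. Plates were incubated for 5 days. Viability was read by CellTiter-Glo luminescence after 1 h at room temperature in the dark. IC50 is the mean of ≥3 separate determinations.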

[10] = species on record: Homo sapiens; experiment: Induction of apoptosis in lenalidomide-resistant human H929-R10-1 cells assessed as increase in cleaved caspase3 level at 1 to 100 nM after 72 hrs by Western blot analysis; assay type: functional
How it was run: (§3)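 H929 R10-1 cells treated with DMSO or compound (1–100 nM) for 72 h, washed in PBS, lysed in NP-40/Tris pH 8 buffer with protease and phosphatase inhibitors; clarified lysates immunoblotted for p27, cleaved caspase-1, -3, -7 and cleaved PARP, with β-tubulin, using fluorescent secondary antibodies.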

[11] = species on record: Homo sapiens; experiment: Induction of apoptosis in lenalidomide-resistant human H929-R10-1 cells assessed as p27 stabilization at 1 to 100 nM after 72 hrs by Western blot analysis; assay type: functional; how it was run: as §3
[12] = species on record: Homo sapiens; experiment: Induction of apoptosis in lenalidomide-resistant human H929-R10-1 cells assessed as increase in cleaved caspase1 level at 1 to 100 nM after 72 hrs by Western blot analysis; assay type: functional; how it was run: as §3
[13] = species on record: Homo sapiens; experiment: Induction of apoptosis in lenalidomide-resistant human H929-R10-1 cells assessed as increase in cleaved PARP level after 72 hrs by Western blot analysis; assay type: functional; how it was run: as §3
[14] = species on record: Homo sapiens; experiment: Induction of apoptosis in lenalidomide-resistant human H929-R10-1 cells assessed as increase in cleaved caspase7 level at 1 to 100 nM after 72 hrs by Western blot analysis; assay type: functional; how it was run: as §3
[15] = species on record: Homo sapiens; experiment: as §1; assay type: functional; how it was run: as §2
[16] = species on record: Homo sapiens; experiment: Induction of apoptosis in lenalidomide-resistant human H929-R10-1 cells assessed as caspase3 induction at 1 uM measured over 150 hrs by live cell imaging analysis; assay type: functional
How it was run: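 Lenalidomide-refractory H929 R10-1 cells were treated at concentrations from 1 nM to 1 μM. Caspase-3 induction was quantified by live-cell imaging over 150 h.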

[17] = Cmax in monkey at 3 mg/kg, po; assay type: ADME, organism-based, Macaca mulatta; design: dose 3 mg/kg, route oral; details: rhesus monkey, in vivo
[18] = AUC (0 to infinity) in Sprague-Dawley rat at 10 mg/kg, po; assay type: ADME, organism-based; design: dose 10 mg/kg, route oral, time infinity; details: in vivo
How it was run: (§4)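 Sprague-Dawley rats given 10 mg/kg orally as a suspension in 0.5% CMC / 0.25% Tween-80 / water; plasma exposure followed.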

[19] = Cmax in Sprague-Dawley rat at 10 mg/kg, po; assay type: ADME, organism-based; design: dose 10 mg/kg, route oral; details: in vivo; how it was run: as §4
[20] = AUC (0 to infinity) in monkey at 3 mg/kg, po; assay type: ADME, organism-based, Macaca mulatta; design: dose 3 mg/kg, route oral, time infinity; details: rhesus monkey, in vivo
[21] = Drug metabolism in monkey assessed as compound racemization at 3 mg/kg, po relative to compound AUC; assay type: ADME, organism-based, Macaca mulatta; details: rhesus monkey, in vivo
[22] = Drug metabolism in assay cell medium assessed as compound racemization measured within 24 hrs; assay type: physicochemical
How it was run: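 Compound held in the same cell medium used for the H929 R10-1 antiproliferation assay; enantiomer levels followed by chiral monitoring over 24 h.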

[23] = Metabolic stability in rat liver S9 fraction assessed as parent compound remaining after 60 mins; assay type: ADME, subcellular; details: read-out: Stability
How it was run: (§5)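 Compound incubated with human or rat liver S9 fraction; percent parent remaining at 60 min.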

[24] = Antitumor activity against human NCI-H929-1051 cells xenografted in CB17 SCID mouse assessed as reduction in tumor volume at 3 mg/kg, po qd for 21 days measured post last dose by caliper method relative to control; assay type: functional; design: scale not given: the % may be the effect or the level left
How it was run: (§6)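 Female CB17 SCID mice, 6-8 weeks old, were inoculated subcutaneously with 10×10⁶ NCI-H929-1051 cells, which had been expanded in 10 μM lenalidomide. At about 150 mm³ the mice were randomized (n=8-10/group) and dosed orally once daily for 21 days, with a vehicle control group. Tumors were measured by caliper twice weekly and volume was taken as width²×length/2. Final volumes were taken after the last dose. Data are mean ± SEM.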

[25] = Oral bioavailability in Sprague-Dawley rat at 10 mg/kg; assay type: ADME, organism-based; details: in vivo; how it was run: as §4
[26] = Efflux ratio of permeability across apical to basolateral side in human Caco2 cells; assay type: ADME, cell-based; details: Caco-2
[27] = Antitumor activity against human NCI-H929-1051 cells xenografted in CB17 SCID mouse assessed as reduction in tumor volume at 1 mg/kg, po qd for 21 days measured post last dose by caliper method relative to control; assay type: functional; design: scale not given: the % may be the effect or the level left; how it was run: as §6
[28] = Clearance in Sprague-Dawley rat at 2 mg/kg, iv; assay type: ADME, organism-based; details: in vivo
[29] = species on record: Homo sapiens; experiment: Induction of apoptosis in lenalidomide-resistant human H929-R10-1 cells assessed as caspase3 induction at 1 nM measured over 150 hrs by live cell imaging analysis; assay type: functional
How it was run: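 Lenalidomide-refractory H929 R10-1 cells treated at 1 nM to 1 μM; caspase-3 induction quantified by live cell imaging over 150 h.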

[30] = Metabolic stability in human liver S9 fraction assessed as parent compound remaining after 60 mins; assay type: ADME, subcellular; details: read-out: Stability; how it was run: as §5
[31] = Antitumor activity against human NCI-H929-1051 cells xenografted in CB17 SCID mouse assessed as reduction in tumor volume at 10 mg/kg, po qd for 21 days measured post last dose by caliper method relative to control; assay type: functional; design: scale not given: the % may be the effect or the level left; how it was run: as §6
[32] = Tmax in Sprague-Dawley rat at 10 mg/kg, po; assay type: ADME, organism-based; details: in vivo; how it was run: as §4
[33] = Solubility of the compound at pH 5; assay type: physicochemical; details: buffer

| SMILES | IC50 [1] [nM] | inhibition [2] [%] | EC50 [3] [nM] | inhibition [4] [%] | EC50 [6] [nM] | Activity [8] | IC50 [9] [nM] | Activity [10] | Activity [11] | Activity [12] | Activity [13] | Activity [14] | Cmax [17] [nM] | AUC(0-inf) [18] [µM·h] | Cmax [19] [nM] | AUC(0-inf) [20] [µM·h] | Drug metabolism [22] | further results |
| --- | --- | --- | --- | --- | --- | --- | --- | --- | --- | --- | --- | --- | --- | --- | --- | --- | --- | --- |
| O=C1CCC(N2Cc3c(OCc4ccc(CN5CCN(c6ccc(F)cc6F)CC5)cc4)cccc3C2=O)C(=O)N1 (racemic) | 55.1 to 502 | 99.1 | 16 | 102 | 0.1 | Active | 1.7 |  |  |  |  |  |  |  |  |  |  | EC50 [5]: > 10000 nM; Activity [7]: Non-Toxic |
| N#Cc1ccc(N2CCN(Cc3ccc(COc4cccc5c4CN(C4CCC(=O)NC4=O)C5=O)cc3)CC2)c(F)c1 (stereo unspecified) |  | 54.5 | > 10000 | 67 | 0.1 | inactive | 1.7 |  |  |  |  |  |  |  |  |  |  |  |
| Nc1cccc2c1C(=O)N(C1CCC(=O)NC1=O)C2=O (stereo unspecified) |  |  |  |  |  |  |  | inactive | inactive | inactive | inactive | inactive |  |  |  |  |  | Activity [15]: inactive; Activity [16]: Active |
| N#Cc1ccc(N2CCN(Cc3ccc(COc4cccc5c4CN([C@@H]4CCC(=O)NC4=O)C5=O)cc3)CC2)c(F)c1 | 4510 |  |  |  |  |  |  |  |  |  |  |  | 16 | 0.5 | 60 | 0.1 | Metabolite_Detected | Drug metabolism [21]: < 9% |
| N#Cc1ccc(N2CCN(Cc3ccc(COc4cccc5c4CN([C@H]4CCC(=O)NC4=O)C5=O)cc3)CC2)c(F)c1 [MEZIGDOMIDE] | 30 |  |  |  |  |  |  | Active | Active | Active | Active | Active | 220 | 16.4 | 3200 | 1.1 | Metabolite_Detected | remaining at 1 h [23]: 100%; Activity [24]: 83.8%; bioavailability [25]: 38%; efflux ratio [26]: 1; Activity [27]: 75.3%; clearance [28]: 6.8 mL/min/kg; Activity [29]: Active; remaining at 1 h [30]: 99%; Activity [31]: 85.7%; Tmax [32]: 48 min; solubility [33]: 90 µg/mL (≈ 159 µM) |
